Laboratory results: ChEMBL document CHEMBL4257459, “Synergistic antifungal effect of cyclized chalcone derivatives and fluconazole against Candida albicans” (2017)
In brackets after ≈: the same amount, converted by molar mass.

Columns and labels:
Candida albicans [1] = assay: Inhibition of ABC efflux pumps in fluconazole susceptible Candida albicans 004B1 assessed as reduction in energy-dependent rhodamine 6G efflux in presence of 0.1 M glucose after 25 mins by fluorescence assay relative to control
Summary of the method: (§1)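 Cells grown in TSB at 37 °C for 8 h, washed, resuspended in glucose-free PBS at 1 × 10^8 cells. De-energized 45 min with 5 mM deoxyglucose plus 5 mM dinitrophenol. […] Washed, sampled 5–25 min, then 0.1 M glucose added. Absorbance 527 nm, R6G from standard curve.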

Candida albicans [2] = assay: Antifungal activity against fluconazole susceptible Candida albicans 004B1 by CLSI protocol based broth microdilution method; format: functional
Summary of the method: (§2)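 Clinical isolates and control strain subcultured at least twice on TSA, 37 °C, 48 h. MICs by CLSI M27-A3 broth microdilution; compounds dissolved in DMSO to 2000 μg mL–1 stock. Fluconazole positive control, culture, media and DMSO vehicle controls in each run. Duplicate experiments; MIC in μg mL–1.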

Candida albicans [3] = assay: Inhibition of ABC efflux pumps in fluconazole resistant Candida albicans A171 assessed as reduction in energy-dependent rhodamine 6G efflux in presence of 0.1 M glucose after 25 mins by fluorescence assay relative to control; summary of the method: as §1
Candida albicans [4] = assay: Antifungal activity against fluconazole susceptible Candida albicans 003gr by CLSI protocol based broth microdilution method; format: functional; summary of the method: as §2
Candida albicans [5] = assay: Antifungal activity against Candida albicans ATCC 90028 in presence of fluconazole by CLSI protocol based broth microdilution method; format: functional
Candida albicans [6] = assay: Antifungal activity against fluconazole susceptible Candida albicans 003gr in presence of fluconazole by CLSI protocol based broth microdilution method; format: functional
Candida albicans [7] = assay: Antifungal activity against Candida albicans ATCC 90028 by CLSI protocol based broth microdilution method; format: functional; summary of the method: as §2
Candida albicans [8] = assay: Antifungal activity against fluconazole resistant Candida albicans A171 in presence of fluconazole by CLSI protocol based broth microdilution method; format: functional
Summary of the method: (§3)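 Checkerboard-style combination with fluconazole at a 1 : 1 ratio, over concentrations 2–4 fold below each agent's MIC alone, by CLSI broth microdilution. Fractional inhibitory concentration index calculated and interpreted as synergy (<0.5), additive (0.5–1), indifferent or antagonistic.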

Candida albicans [9] = assay: Antifungal activity against fluconazole resistant Candida albicans 167-2 by CLSI protocol based broth microdilution method; format: functional
Summary of the method: (§4)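 Broth microdilution per CLSI M27-A3 against clinical C. albicans isolates. Strains sub-cultured at least twice on Tryptone Soya Agar, 37 °C, 48 h. Compounds dissolved in DMSO at 2000 μg mL–1 stock. Fluconazole positive control, plus culture, media and vehicle controls. Run in duplicate; MIC in μg mL–1.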

Candida albicans [10] = assay: Antifungal activity against fluconazole resistant Candida albicans 167-1 in presence of fluconazole by CLSI protocol based broth microdilution method; format: functional; summary of the method: as §3
Candida albicans [11] = assay: Inhibition of ABC efflux pumps in fluconazole susceptible Candida albicans 002B1 assessed as reduction in energy-dependent rhodamine 6G efflux in presence of 0.1 M glucose after 25 mins […] relative to control
Candida albicans [12] = assay: Antifungal activity against fluconazole susceptible Candida albicans 0079gr in presence of fluconazole by CLSI protocol based broth microdilution method; format: functional
Candida albicans [13] = assay: Antifungal activity against fluconazole susceptible Candida albicans 004gr in presence of fluconazole by CLSI protocol based broth microdilution method; format: functional
Candida albicans [14] = assay: Antifungal activity against fluconazole susceptible Candida albicans 004B1 in presence of fluconazole by CLSI protocol based broth microdilution method; format: functional
Candida albicans [15] = assay: Antifungal activity against fluconazole susceptible Candida albicans 0079gr by CLSI protocol based broth microdilution method; format: functional; summary of the method: as §2
Candida albicans [16] = assay: Inhibition of ABC efflux pumps in fluconazole susceptible Candida albicans 004gr assessed as reduction in energy-dependent rhodamine 6G efflux in presence of 0.1 M glucose after 25 mins by fluorescence assay relative to control; summary of the method: as §1
Candida albicans [17] = assay: Down regulation of ERG11 gene expression in fluconazole susceptible Candida albicans ATCC 90028 at MIC after 2 hrs by qRT PCR analysis relative to control; format: functional
Summary of the method: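 Cells exposed to compound at MIC for 2 h; total RNA isolated, cDNA synthesised, ERG11 measured by real-time qPCR with ACT1 as endogenous control. Triplicate independent experiments; mean ± standard deviation.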

Candida albicans [18] = assay: Antifungal activity against fluconazole resistant Candida albicans 167-2 in presence of fluconazole by CLSI protocol based broth microdilution method; format: functional; summary of the method: as §3
Candida albicans [19] = assay: Inhibition of ergosterol biosynthesis in fluconazole susceptible Candida albicans ATCC 90028 at 0.5 to 1 times MIC relative to control; format: functional
Summary of the method: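 ATCC90028 grown in 50 ml TSB with MIC and ½ MIC of compound; untreated and 8 μg mL–1 fluconazole controls. Sterols extracted by alcoholic KOH method and spectrophotometrically scanned; ergosterol % calculated from A281.5 and A230 (E values 290 and 518) with dilution factor, per pellet weight.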

Candida albicans [20] = assay: Antifungal activity against fluconazole resistant Candida albicans A171 by CLSI protocol based broth microdilution method; format: functional; summary of the method: as §4
Candida albicans [21] = assay: Antifungal activity against fluconazole resistant Candida albicans 167-1 by CLSI protocol based broth microdilution method; format: functional; summary of the method: as §4
Candida albicans [22] = assay: Antifungal activity against fluconazole susceptible Candida albicans 0072gr by CLSI protocol based broth microdilution method; format: functional; summary of the method: as §2
Candida albicans [23] = assay: Inhibition of ABC efflux pumps in fluconazole susceptible Candida albicans 0079gr assessed as reduction in energy-dependent rhodamine 6G efflux in presence of 0.1 M glucose after 25 mins by fluorescence assay relative to control; summary of the method: as §1
Candida albicans [24] = assay: Antifungal activity against fluconazole susceptible Candida albicans 004gr by CLSI protocol based broth microdilution method; format: functional; summary of the method: as §2
Candida albicans [25] = assay: Antifungal activity against fluconazole susceptible Candida albicans 002B1 in presence of fluconazole by CLSI protocol based broth microdilution method; format: functional
Candida albicans [26] = assay: Inhibition of ABC efflux pumps in fluconazole susceptible Candida albicans 0072gr assessed as reduction in energy-dependent rhodamine 6G efflux in presence of 0.1 M glucose after 25 mins […] relative to control
Candida albicans [27] = assay: Inhibition of ABC efflux pumps in fluconazole resistant Candida albicans 167-1 assessed as reduction in energy-dependent rhodamine 6G efflux in presence of 0.1 M glucose after 25 mins […] relative to control
Candida albicans [28] = assay: Inhibition of ABC efflux pumps in fluconazole susceptible Candida albicans 003gr assessed as reduction in energy-dependent rhodamine 6G efflux in presence of 0.1 M glucose after 25 mins […] relative to control
Candida albicans [29] = assay: Antifungal activity against fluconazole susceptible Candida albicans 0072gr in presence of fluconazole by CLSI protocol based broth microdilution method; format: functional
Candida albicans [30] = assay: Inhibition of ABC efflux pumps in fluconazole resistant Candida albicans 167-2 assessed as reduction in energy-dependent rhodamine 6G efflux in presence of 0.1 M glucose after 25 mins […] relative to control
Candida albicans [31] = assay: Inhibition of ergosterol biosynthesis in fluconazole resistant Candida albicans A171 at 0.5 to 1 times MIC relative to control; format: functional
Summary of the method: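 Total sterols quantified by alcoholic KOH extraction in cells grown in 50 ml TSB with compounds at MIC and ½ MIC; untreated and 8 μg mL–1 fluconazole controls. Spectral scan; ergosterol content from A281.5 and A230 absorbances, dilution factor and pellet weight, correcting for 24(28) DHE.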

Candida albicans [32] = assay: Antifungal activity against fluconazole susceptible Candida albicans 002B1 by CLSI protocol based broth microdilution method; format: functional; summary of the method: as §2
Candida albicans [33] = assay: Down regulation of ERG11 gene expression in fluconazole resistant Candida albicans A171 at MIC after 2 hrs by qRT PCR analysis relative to control; format: functional
Summary of the method: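 Cells exposed 2 h to test agents at MIC. Total RNA isolated, cDNA synthesized, qPCR for ERG11 with ACT1 as endogenous control. Triplicate independent experiments, reported as mean ± standard deviation.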

Row | SMILES | inhibition (Candida albicans [1]) [%] | MIC (Candida albicans [2]) [µg/mL] | inhibition (Candida albicans [3]) [%] | MIC (Candida albicans [4]) [µg/mL] | fractional inhibitory concentration index (FICI) (Candida albicans [5]) | fractional inhibitory concentration index (FICI) (Candida albicans [6]) | MIC (Candida albicans [7]) [µg/mL] | fractional inhibitory concentration index (FICI) (Candida albicans [8]) | MIC (Candida albicans [9]) [µg/mL] | fractional inhibitory concentration index (FICI) (Candida albicans [10]) | inhibition (Candida albicans [11]) [%] | fractional inhibitory concentration index (FICI) (Candida albicans [12]) | fractional inhibitory concentration index (FICI) (Candida albicans [13]) | fractional inhibitory concentration index (FICI) (Candida albicans [14]) | MIC (Candida albicans [15]) [µg/mL] | inhibition (Candida albicans [16]) [%] | fractional inhibitory concentration index (FICI) (Candida albicans [18]) | inhibition (INH) (Candida albicans [19]) | MIC (Candida albicans [20]) [µg/mL] | MIC (Candida albicans [21]) [µg/mL] | further results
1 | O=C1NC(c2ccccc2)=CC(c2ccc(C3C=C(c4ccccc4)NC(=O)N3)cc2)N1 (stereo not given) | < 20 | 0.25 to 2 (≈ 0.592 to 4.73 µM) | < 20 | 0.25 to 2 (≈ 0.592 to 4.73 µM) | 0.13 - 0.38 | 0.13 - 0.38 | 0.25 to 2 (≈ 0.592 to 4.73 µM) | 0.031 - 0.25 | 4 to 8 (≈ 9.47 to 18.9 µM) | 0.031 - 0.25 | < 20 | 0.13 - 0.38 | 0.13 - 0.38 | 0.13 - 0.38 | 0.25 to 2 (≈ 0.592 to 4.73 µM) | < 20 | 0.031 | 66 - 99% | 4 to 8 (≈ 9.47 to 18.9 µM) | 4 to 8 (≈ 9.47 to 18.9 µM) | fold change (FC) (Candida albicans [17]): 1.5 - 13; MIC (Candida albicans [22]): 0.25 to 2 µg/mL (≈ 0.592 to 4.73 µM); inhibition (Candida albicans [23]): < 20%; MIC (Candida albicans [24]): 0.25 to 2 µg/mL (≈ 0.592 to 4.73 µM); fractional inhibitory concentration index (FICI) (Candida albicans [25]): 0.13 - 0.38; inhibition (Candida albicans [26]): < 20%; inhibition (Candida albicans [27]): < 20%; inhibition (Candida albicans [28]): < 20%; fractional inhibitory concentration index (FICI) (Candida albicans [29]): 0.13 - 0.38; inhibition (Candida albicans [30]): < 20%; inhibition (INH) (Candida albicans [31]): 49 - 94%; MIC (Candida albicans [32]): 0.25 to 2 µg/mL (≈ 0.592 to 4.73 µM); fold change (FC) (Candida albicans [33]): 1.25 - 10
2 | SC1=NC(c2ccccc2)=CC(c2ccccc2)N1 (stereo not given) | < 20 | 0.5 to 4 (≈ 1.88 to 15 µM) | < 20 | 0.5 to 4 (≈ 1.88 to 15 µM) | 0.37 - 1.13 | 0.37 - 1.13 | 0.5 to 4 (≈ 1.88 to 15 µM) | 0.254 - 0.27 | 8 to 16 (≈ 30 to 60.1 µM) | 0.254 - 0.27 | < 20 | 0.37 - 1.13 | 0.37 - 1.13 | 0.37 - 1.13 | 0.5 to 4 (≈ 1.88 to 15 µM) | < 20 | 0.254 - 0.27 | 66 - 99% | 8 to 16 (≈ 30 to 60.1 µM) | 8 to 16 (≈ 30 to 60.1 µM) | MIC (Candida albicans [22]): 0.5 to 4 µg/mL (≈ 1.88 to 15 µM); inhibition (Candida albicans [23]): < 20%; MIC (Candida albicans [24]): 0.5 to 4 µg/mL (≈ 1.88 to 15 µM); fractional inhibitory concentration index (FICI) (Candida albicans [25]): 0.37 - 1.13; inhibition (Candida albicans [26]): < 20%; inhibition (Candida albicans [27]): < 20%; inhibition (Candida albicans [28]): < 20%; fractional inhibitory concentration index (FICI) (Candida albicans [29]): 0.37 - 1.13; inhibition (Candida albicans [30]): < 20%; inhibition (INH) (Candida albicans [31]): 49 - 94%; MIC (Candida albicans [32]): 0.5 to 4 µg/mL (≈ 1.88 to 15 µM)
3 | c1ccc(-c2cc(-c3ccccc3)[nH]n2)cc1 | < 20 | 16 to 62 (≈ 72.6 to 281 µM) | < 20 | 16 to 62 (≈ 72.6 to 281 µM) | 0.63 - 2.5 | 0.63 - 2.5 | 16 to 62 (≈ 72.6 to 281 µM) | 0.625 - 1.5 | 62 to 125 (≈ 281 to 567 µM) | 0.625 - 1.5 | < 20 | 0.63 - 2.5 | 0.63 - 2.5 | 0.63 - 2.5 | 16 to 62 (≈ 72.6 to 281 µM) | < 20 | 0.625 - 1.5 | 66 - 99% | 62 to 125 (≈ 281 to 567 µM) | 62 to 125 (≈ 281 to 567 µM) | MIC (Candida albicans [22]): 16 to 62 µg/mL (≈ 72.6 to 281 µM); inhibition (Candida albicans [23]): < 20%; MIC (Candida albicans [24]): 16 to 62 µg/mL (≈ 72.6 to 281 µM); fractional inhibitory concentration index (FICI) (Candida albicans [25]): 0.63 - 2.5; inhibition (Candida albicans [26]): < 20%; inhibition (Candida albicans [27]): < 20%; inhibition (Candida albicans [28]): < 20%; fractional inhibitory concentration index (FICI) (Candida albicans [29]): 0.63 - 2.5; inhibition (Candida albicans [30]): < 20%; inhibition (INH) (Candida albicans [31]): 49 - 94%; MIC (Candida albicans [32]): 16 to 62 µg/mL (≈ 72.6 to 281 µM)
